Experimental data of several laboratories.
Protocols differ between the studies behind these lines. In brackets after ≈: the same amount, converted by molar mass.
Technique: broth dilution

Compound	organism	read-out	strain	time	quantity	result
O=C(Nc1ccc2[nH]ccc2c1)c1ccc(COC(Cn2ccnc2)c2ccc(Cl)cc2Cl)cc1 (centres unmarked)	Lodderomyces parapsilosis	microbial growth	–	–	MIC80	32 µg/mL (≈ 63.3 µM)
OC(Cn1cncn1)(Cn1cncn1)c1ccc(F)cc1F	Aspergillus niger	microbial growth	–	–	MIC	10 µg/mL (≈ 32.7 µM)
Oc1cc(O)c2c(c1)O[C@H](c1cc(O)c(O)c(O)c1)[C@@H](O)C2	Streptococcus sobrinus	microbial killing	–	–	MBC	400 µg/mL (≈ 1310 µM)
O=C(Nc1cccc(Cl)c1)c1ccc(COC(Cn2ccnc2)c2ccc(Cl)cc2Cl)cc1 (centres unmarked)	Lodderomyces parapsilosis	microbial growth	–	–	MIC80	0.06 µg/mL (≈ 0.12 µM)
C[C@@H]1O[C@@H](OC[C@H]2O[C@@H](Oc3c(-c4ccc(O)c(O)c4)oc4cc(O)cc(O)c4c3=O)[C@H](O)[C@@H](O)[C@@H]2O)[C@H](O)[C@H](O)[C@H]1O	Streptococcus sobrinus	microbial growth	–	24 h	MIC	200 µg/mL (≈ 328 µM)
C/C(=N\C1CCCCC1/N=C(\C)c1c(O)c2ccccc2oc1=O)c1c(O)c2ccccc2oc1=O (centres unmarked)	Aspergillus niger	microbial growth	–	48 h	MIC	15.6 µg/mL (≈ 32.1 µM)
O=C(Nc1ccc2ccccc2c1)c1ccc(COC(Cn2ccnc2)c2ccc(Cl)cc2Cl)cc1 (centres unmarked)	Lodderomyces parapsilosis	microbial growth	–	–	MIC80	32 µg/mL (≈ 62 µM)
Cc1ccc(C(C)C)c(OC2=C(Cl)C(=O)c3ccccc3C2=O)c1	Aspergillus niger	microbial growth	–	–	MIC	10 µg/mL (≈ 29.3 µM)
CC(=O)N1CCN(c2ccc(OCC3COC(Cn4ccnc4)(c4ccc(Cl)cc4Cl)O3)cc2)CC1 (centres unmarked)	Aspergillus niger	microbial growth	–	48 h	MIC	7.8 µg/mL (≈ 14.7 µM)
Clc1ccc(COC(Cn2ccnc2)c2ccc(Cl)cc2Cl)c(Cl)c1 (centres unmarked)	Lodderomyces parapsilosis	microbial growth	–	–	MIC80	0.06 µg/mL (≈ 0.144 µM)
C/C(=N\C(=O)/N=C(\C)c1c(O)c2ccccc2oc1=O)c1c(O)c2ccccc2oc1=O	Aspergillus niger	microbial growth	–	48 h	MIC	125 µg/mL (≈ 289 µM)
O=C1OC[C@H]2OC(O)[C@H](O)[C@@H](O)[C@@H]2OC(=O)c2cc(O)c(O)c(O)c2-c2c(O)c(O)c3oc(=O)c4c(c(O)c(O)c5oc(=O)c2c3c54)-c2c1cc(O)c(O)c2O (mixture of isomers)	Streptococcus sobrinus	microbial killing	–	–	MBC	200 µg/mL
C/C(=N\NC(=O)/N=C(\C)c1c(O)c2ccccc2oc1=O)c1c(O)c2ccccc2oc1=O	Aspergillus niger	microbial growth	–	48 h	MIC	125 µg/mL (≈ 279 µM)
O=C(O[C@@H]1O[C@@H]2COC(=O)c3cc(O)c(O)c(O)c3-c3c(cc(O)c(O)c3O)C(=O)O[C@H]([C@H]1O)[C@@H]2O)c1cc(O)c(O)c(O)c1	Streptococcus sobrinus	microbial growth	–	24 h	MIC	200 µg/mL (≈ 315 µM)
COc1ccc(NC(=O)c2ccc(COC(Cn3ccnc3)c3ccc(Cl)cc3Cl)cc2)cc1 (centres unmarked)	Lodderomyces parapsilosis	microbial growth	–	–	MIC80	0.125 µg/mL (≈ 0.252 µM)
O=C1O[C@H]2[C@@H]3OC(=O)c4cc(O)c(O)c(O)c4-c4c(O)c(O)c5oc(=O)c6c(c(O)c(O)c7oc(=O)c4c5c76)-c4c(cc(O)c(O)c4O)C(=O)OC[C@H]3OC(O)[C@@H]2OC(=O)c2cc(O)c(O)c(O)c2-c2c1cc(O)c(O)c2O (mixture of isomers)	Streptococcus sobrinus	microbial growth	–	24 h	MIC	100 µg/mL
C/C(=N\N=C(/C)c1c(O)c2ccccc2oc1=O)c1c(O)c2ccccc2oc1=O	Aspergillus niger	microbial growth	–	48 h	MIC	125 µg/mL (≈ 309 µM)
O=c1oc2c(O)c(O)cc3c(=O)oc4c(O)c(O)cc1c4c23	Streptococcus sobrinus	microbial growth	–	24 h	MIC	100 µg/mL (≈ 331 µM)
Cc1ccc(NC(=O)c2ccc(COC(Cn3ccnc3)c3ccc(Cl)cc3Cl)cc2)cc1 (centres unmarked)	Lodderomyces parapsilosis	microbial growth	–	–	MIC80	0.06 µg/mL (≈ 0.125 µM)
CO/N=C(\C(=O)N[C@@H]1C(=O)N2C(C(=O)O)=C(CSc3nc(=O)c(=O)[nH]n3C)CS[C@H]12)c1csc(N)n1	Neisseria gonorrhoeae	microbial growth	ATCC49226	–	MIC	0.008 µg/mL (≈ 0.0144 µM)
